Assay results published in ChEMBL document CHEMBL1255284, “Aspergillus section Fumigati: antifungal susceptibility patterns and sequence-based identification” (2008).
Values after ≈ are worked out from the molar mass of the structure shown.

Experiments:
Aspergillus lentulus [1] = experiment: Antimicrobial activity against Aspergillus lentulus isolate CNM-CM-3537 obtained from sputum of patient after 48 hrs by broth microdilution method; type: functional; settings: isolate CNM-CM-3537, 48 h
In short: (§1)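 CLSI M38-A broth microdilution with modifications: RPMI 1640 with L-glutamine, 2% glucose, buffered to pH 7 with 0.165 M MOPS. Inoculum of 1 × 10^5 to 5 × 10^5 CFU/ml from 3- to 5-day-old cultures. Incubated 35°C, 48 h, humid. Visual reading with a mirror. MIC is complete growth inhibition; echinocandin MEC is hyphal morphological alteration. Azoles 8 to 0.015 μg/ml; others 16 to 0.03 μg/ml.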

[2] = tested on: Neosartorya pseudofischeri; experiment: Antimicrobial activity against Neosartorya pseudofischeri isolate CNM-CM-3769 obtained from sputum of patient after 48 hrs by broth microdilution method; type: functional; settings: Aspergillus thermomutatus
In short: (§2)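 CLSI M38-A broth microdilution with modifications: RPMI 1640 with L-glutamine, MOPS-buffered to pH 7, plus 2% glucose. Inoculum 1 × 10^5 to 5 × 10^5 CFU/ml from 3–5-day cultures. Incubated at 35°C for 48 h, humid. Read visually with a mirror. MIC = complete growth inhibition; echinocandin MEC = altered hyphal morphology. QC strain A. fumigatus ATCC 2004305.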

Neosartorya hiratsukae [3] = experiment: Antimicrobial activity against Neosartorya hiratsukae isolate CNM-CM-3764 obtained from oropharyngeal exudate of patient after 48 hrs by broth microdilution method; type: functional; settings: Aspergillus hiratsukae, isolate CNM-CM-3764, 48 h; in short: as §1
Aspergillus lentulus [4] = experiment: Antimicrobial activity against Aspergillus lentulus isolate CNM-CM-4415 obtained from sputum of patient after 48 hrs by broth microdilution method; type: functional; settings: isolate CNM-CM-4415, 48 h; in short: as §1
Aspergillus lentulus [5] = experiment: Antimicrobial activity against Aspergillus lentulus isolate CNM-CM-4428 obtained from skin of patient after 48 hrs by broth microdilution method; type: functional; settings: isolate CNM-CM-4428, 48 h; in short: as §1
Aspergillus viridinutans [6] = experiment: Antimicrobial activity against Aspergillus viridinutans isolate CNM-CM-3147 obtained from oropharyngeal exudate of patient after 48 hrs by broth microdilution method; type: functional; settings: isolate CNM-CM-3147, 48 h; in short: as §1
Aspergillus lentulus [7] = experiment: Antimicrobial activity against Aspergillus lentulus isolate CNM-CM-3599 obtained from sputum of patient after 48 hrs by broth microdilution method; type: functional; settings: isolate CNM-CM-3599, 48 h; in short: as §1
[8] = tested on: Aspergillus fumisynnematus; experiment: Antimicrobial activity against Aspergillus fumisynnematus isolate CNM-CM-4063 obtained from bronchoalveolar aspirate of patient after 48 hrs by broth microdilution method; type: functional; settings: isolate CNM-CM-4063, Lung; in short: as §1
Aspergillus lentulus [9] = experiment: Antimicrobial activity against Aspergillus lentulus isolate CNM-CM-4387 obtained from sputum of patient after 48 hrs by broth microdilution method; type: functional; settings: isolate CNM-CM-4387, 48 h; in short: as §1
Aspergillus viridinutans [10] = experiment: Antimicrobial activity against Aspergillus viridinutans isolate CNM-CM-4518 obtained from nail of patient after 48 hrs by broth microdilution method; type: functional; settings: isolate CNM-CM-4518, 48 h; in short: as §1
[11] = tested on: Aspergillus fumigatiaffinis; experiment: Antimicrobial activity against Aspergillus fumigatiaffinis isolate CNM-CM-3227 obtained from bronchoalveolar lavage fluid of patient after 48 hrs by broth microdilution method; settings: isolate CNM-CM-3227, Lung
Aspergillus lentulus [12] = experiment: Antimicrobial activity against Aspergillus lentulus isolate CNM-CM-3134 obtained from sputum of patient after 48 hrs by broth microdilution method; type: functional; settings: isolate CNM-CM-3134, 48 h; in short: as §1
Neosartorya hiratsukae [13] = experiment: Antimicrobial activity against Neosartorya hiratsukae isolate CNM-CM-3740 obtained from oropharyngeal exudate of patient after 48 hrs by broth microdilution method; type: functional; settings: Aspergillus hiratsukae, isolate CNM-CM-3740, 48 h; in short: as §1
Aspergillus lentulus [14] = experiment: Antimicrobial activity against Aspergillus lentulus isolate CNM-CM-4426 obtained from sputum of patient after 48 hrs by broth microdilution method; type: functional; settings: isolate CNM-CM-4426, 48 h; in short: as §1
Aspergillus lentulus [15] = experiment: Antimicrobial activity against Aspergillus lentulus isolate CNM-CM-3538 obtained from sputum of patient after 48 hrs by broth microdilution method; type: functional; settings: isolate CNM-CM-3538, 48 h; in short: as §1
Aspergillus lentulus [16] = experiment: Antimicrobial activity against Aspergillus lentulus isolate CNM-CM-1290 obtained from sputum of patient after 48 hrs by broth microdilution method; type: functional; settings: isolate CNM-CM-1290, 48 h; in short: as §1
Aspergillus lentulus [17] = experiment: Antimicrobial activity against Aspergillus lentulus isolate CNM-CM-3364 obtained from bronchoalveolar lavage fluid of patient after 48 hrs by broth microdilution method; type: functional; settings: isolate CNM-CM-3364, Lung; in short: as §1
[18] = tested on: Neosartorya pseudofischeri; experiment: Antimicrobial activity against Neosartorya pseudofischeri isolate CNM-CM-2270 obtained from sputum of patient after 48 hrs by broth microdilution method; type: functional; settings: Aspergillus thermomutatus, isolate CNM-CM-2270, 48 h; in short: as §2
Neosartorya hiratsukae [19] = experiment: Antimicrobial activity against Neosartorya hiratsukae isolate CNM-CM-3305 obtained from skin of patient after 48 hrs by broth microdilution method; type: functional; settings: Aspergillus hiratsukae, isolate CNM-CM-3305, 48 h; in short: as §1
[20] = tested on: Neosartorya pseudofischeri; experiment: Antimicrobial activity against Neosartorya pseudofischeri isolate CNM-CM-3914 obtained from nail of patient after 48 hrs by broth microdilution method; type: functional; settings: Aspergillus thermomutatus, isolate CNM-CM-3914, 48 h; in short: as §2
Aspergillus lentulus [21] = experiment: Antimicrobial activity against Aspergillus lentulus isolate CNM-CM-3583 obtained from sputum of patient after 48 hrs by broth microdilution method; type: functional; settings: isolate CNM-CM-3583, 48 h; in short: as §1
Neosartorya hiratsukae [22] = experiment: Antimicrobial activity against Neosartorya hiratsukae isolate CNM-CM-3303 obtained from skin of patient after 48 hrs by broth microdilution method; type: functional; settings: Aspergillus hiratsukae, isolate CNM-CM-3303, 48 h; in short: as §1
Neosartorya hiratsukae [23] = experiment: Antimicrobial activity against Neosartorya hiratsukae isolate CNM-CM-4328 obtained from cornea of patient after 48 hrs by broth microdilution method; type: functional; settings: Aspergillus hiratsukae, isolate CNM-CM-4328, Cornea; in short: as §1
Aspergillus lentulus [24] = experiment: Antimicrobial activity against Aspergillus lentulus isolate CNM-CM-4420 obtained from nail of patient after 48 hrs by broth microdilution method; type: functional; settings: isolate CNM-CM-4420, 48 h; in short: as §1
Aspergillus fumigatus = experiment: Antimicrobial activity against Aspergillus fumigatus ATCC 2004305 after 48 hrs by broth microdilution method; type: functional; settings: ATCC 2004305, 48 h
Aspergillus lentulus [25] = experiment: Antimicrobial activity against Aspergillus lentulus isolate CNM-CM-4370 obtained from sputum of patient after 48 hrs by broth microdilution method; type: functional; settings: isolate CNM-CM-4370, 48 h; in short: as §1
Aspergillus lentulus [26] = experiment: Antimicrobial activity against Aspergillus lentulus isolate CNM-CM-4330 obtained from sputum of patient after 48 hrs by broth microdilution method; type: functional; settings: isolate CNM-CM-4330, 48 h; in short: as §1
[27] = tested on: Aspergillus fumigatiaffinis; experiment: Antimicrobial activity against Aspergillus fumigatiaffinis isolate CNM-CM-2280 obtained from sputum of patient after 48 hrs by broth microdilution method; settings: isolate CNM-CM-2280, 48 h
[28] = tested on: Neosartorya pseudofischeri; experiment: Antimicrobial activity against Neosartorya pseudofischeri isolate CNM-CM-4060 obtained from sputum of patient after 48 hrs by broth microdilution method; type: functional; settings: Aspergillus thermomutatus; in short: as §2

## C[C@@H](c1nc(-c2ccc(C#N)cc2)cs1)[C@](O)(Cn1cncn1)c1ccc(F)cc1F [RAVUCONAZOLE]
Aspergillus lentulus [1]
  MIC: 3 µg/mL (≈ 6.86 µM)
[2]
  MIC: 2 µg/mL (≈ 4.57 µM)
Neosartorya hiratsukae [3]
  MIC: 1.33 µg/mL (≈ 3.04 µM)
Aspergillus lentulus [4]
  MIC: 4.66 µg/mL (≈ 10.7 µM)
Aspergillus lentulus [5]
  MIC: 5 µg/mL (≈ 11.4 µM)
Aspergillus viridinutans [6]
  MIC: 5.66 µg/mL (≈ 12.9 µM)
Aspergillus lentulus [7]
  MIC: 2 µg/mL (≈ 4.57 µM)
[8]
  MIC: 0.83 µg/mL (≈ 1.9 µM)
Aspergillus lentulus [9]
  MIC: 3 µg/mL (≈ 6.86 µM)
Aspergillus viridinutans [10]
  MIC: 4 µg/mL (≈ 9.14 µM)
[11]
  MIC: 5 µg/mL (≈ 11.4 µM)
Aspergillus lentulus [12]
  MIC: 6 µg/mL (≈ 13.7 µM)
Neosartorya hiratsukae [13]
  MIC: 0.66 µg/mL (≈ 1.51 µM)
Aspergillus lentulus [14]
  MIC: 5.33 µg/mL (≈ 12.2 µM)
Aspergillus lentulus [15]
  MIC: 7 µg/mL (≈ 16 µM)
Aspergillus lentulus [16]
  MIC: 3.5 µg/mL (≈ 8 µM)
Aspergillus lentulus [17]
  MIC: 5.6 µg/mL (≈ 12.8 µM)
[18]
  MIC: 3.5 µg/mL (≈ 8 µM)
Neosartorya hiratsukae [19]
  MIC: 0.25 µg/mL (≈ 0.571 µM)
[20]
  MIC: 4 µg/mL (≈ 9.14 µM)
Aspergillus lentulus [21]
  MIC: 2 µg/mL (≈ 4.57 µM)
Neosartorya hiratsukae [22]
  MIC: 0.375 µg/mL (≈ 0.857 µM)
Neosartorya hiratsukae [23]
  MIC: 0.5 µg/mL (≈ 1.14 µM)
Aspergillus lentulus [24]
  MIC: 4 µg/mL (≈ 9.14 µM)
Aspergillus fumigatus
  MIC: 0.25 µg/mL (≈ 0.571 µM)
Aspergillus lentulus [25]
  MIC: 5.33 µg/mL (≈ 12.2 µM)
Aspergillus lentulus [26]
  MIC: 1.5 µg/mL (≈ 3.43 µM)
[27]
  MIC: 6 µg/mL (≈ 13.7 µM)
[28]
  MIC: 3.33 µg/mL (≈ 7.61 µM)
